According to ChEMBL document CHEMBL1124102, “Synthesis and biodistribution of 99mTc-labeled piperidinyl bis(aminoethanethiol) complexes: potential brain perfusion imaging agents for single photon emission computed tomography” (J Med Chem, 1988):

Assays:
Rattus norvegicus [1] = experiment: Brain Uptake of compound was measured after 2 min of administration; format: functional, organism-based
In short: (§1)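 Tc-99m complex injected into rats, three per time point. At set times, 1 mL blood was drawn by cardiac puncture and the animal was killed by cardiectomy. Organs were excised, weighed and gamma-counted. Percent dose per organ came from comparing tissue counts with dilutions of the injected dose, reported as the mean with the range across the three rats.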

[2] = Ratio of brain dose per gram to the blood dose per gram measured at 15 min; format: functional, tissue-based
In short: (§2)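 Rats (three per time point) were given the Tc-99m complex, then sampled by cardiac puncture, killed, and had organs excised and gamma-counted against injected-dose dilutions. Percent dose/organ was converted to percent dose/gram using mean organ weights (brain 1.65 g; blood 18 g). The ratio is (brain dose/gram)/(blood dose/gram).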

[3] = Ratio of brain dose per gram to the blood dose per gram measured at 2 min; format: functional, tissue-based; in short: as §2
Rattus norvegicus [4] = experiment: Brain Uptake of compound was measured after 15 min of administration; format: functional, organism-based; in short: as §1

Substance	Uptake value (Rattus norvegicus [1])	Ratio [2]	Ratio [3]	Uptake value (Rattus norvegicus [4])
Tc-labeled 3,3,10,10-tetramethyl-6-(2-methylhexahydro-1-pyridinylmethyl)-1-acetone2,11-dithia-5-azonia-8-azatricyclo[6.3.0.01,5]undecane (isomer)	1.8	3.84	4.96	0.54
Tc-labeled 3,3,10,10-tetramethyl-6-(2-methylhexahydro-1-pyridinylmethyl)-1-acetone2,11-dithia-5-azonia-8-azatricyclo[6.3.0.01,5]undecane	0.61	1.84	1.06	0.35
Tc-labeled 3,3,10,10-tetramethyl-6-(2,6-dimethylhexahydro-1-pyridinylmethyl)-1-acetone2,11-dithia-5-azonia-8-azatricyclo[6.3.0.01,5]undecane (isomer)	1.19	2.07	1.98	0.54
